Reference: ChEMBL document CHEMBL1122033, “Chemistry and hypoglycemic activity of N-[[(Dialkylamino)alkoxy]phenyl]benzamidines” (J Med Chem, 1982)

What was measured:
Rattus norvegicus [1] = assay: Blood sugar lowering (hypoglycemic activity) in the glucose-primed rat at a dose of 100 mg/kg; Decrease in blood sugar level.; format: functional
Method in brief: (§1)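 Male Sprague–Dawley rats, 140–150 g, groups of six, fasted 16 h. Each rat got 100 mg glucose s.c. in 0.5 mL isotonic NaCl, then the test agent at once orally as an aqueous carboxymethylcellulose suspension (0.5 mL); controls got vehicle. At 2 h, under light ether, blood was taken by cardiac puncture. Glucose was read by Autoanalyzer (Hoffman method). Values are percent difference from vehicle controls.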

[2] = Lethality in 50% (LD50) of male and female CF-1 strain mice weighing 16-25g, intraperitoneal administration; format: ADME, organism-based; conditions: both, CF-1, mouse, in vivo, ip
Method in brief: (§2)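 Four mice per dose level. Drug dissolved in distilled water and suspended in 0.5% carboxymethylcellulose or 0.5% gelatin, with pH adjusted by 1 N HCl or 1 N NaOH where the drug tolerated it. Doses logarithmically spaced, given orally or intraperitoneally. Mice observed 7 days after dosing. LD50 derived by the Bliss method, expressed in mg/kg.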

[3] = Dose that produces lethality in 50% (LD50) of male and female carworth farms CF-1 strain mice weighing 16-25 g oral (po) route of administration; format: ADME, organism-based; conditions: both, CF-1, mouse, in vivo; method in brief: as §2
Rattus norvegicus [4] = assay: Compound was evaluated for the blood sugar lowering (hypoglycemic activity) in the glucose-primed rat at a dose of 100 mg/kg; Increase in blood sugar level; format: functional; method in brief: as §1
[5] = Dose that produces lethality in 50% (LD50) of male and female carworth farms CF-1 strain mice weighing 16-25 g intraperitoneal (ip) route of administration; format: ADME, organism-based; conditions: both, CF-1, mouse, in vivo; method in brief: as §2
Rattus norvegicus [6] = assay: Compound was evaluated for the blood sugar lowering (hypoglycemic activity) in the glucose-primed rat at a dose of 100 mg/kg; format: functional; method in brief: as §1
Rattus norvegicus [7] = assay: Evaluated in glucose-primed, fasted rat for the percentage reduction in blood glucose level after 2 hr as compared to control groups at a dose of 50 mg of free base / kg body weight administered orally; format: functional; method in brief: as §1
Rattus norvegicus [8] = assay: Evaluated in glucose-primed, fasted rat for the percentage reduction in blood glucose level after 2 h as compared to control groups at a dose of 25 mg of free base / kg body weight administered orally; format: functional; method in brief: as §1
Rattus norvegicus [9] = assay: Evaluated in glucose primed, adrenalectomized rat for the percentage reduction in blood glucose level as compared to pretreatment blood glucose values at a dose of 25 mg of free base / kg body weight administered orally
Rattus norvegicus [10] = assay: Evaluated in glucose-primed, fasted rat for the percentage reduction in blood glucose level after 2 hr as compared to control groups at a dose of 100 mg of free base / kg body weight administered orally; format: functional; method in brief: as §1
Rattus norvegicus [11] = assay: Evaluated in alloxanized, diabetic rat for the percentage reduction in blood glucose level as compared to pretreatment blood glucose values at a dose of 200 mg of free base / kg body weight administered orally.; format: functional
Method in brief: (§3)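 Three days later, rats positive for urine glucose (reagent strip) formed groups of six. Tail-vein blood was taken before oral dosing and again at 5 h. Percent reduction is versus pretreatment glucose.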

[12] = Lethal dose required to produce 50% lethality in male and female carworth farms CF-1 strain mice weighing 16-25 g administered orally; conditions: both, CF-1, in vivo, po
Cavia porcellus [13] = assay: Evaluated in normal, fasted guinea pig for the percentage reduction in blood glucose level after 5 hr as compared to pretreatment blood glucose values at a dose of 100 mg of free base / kg body weight administered orally; format: functional
Method in brief: (§4)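 Male and female Hartley guinea pigs, 450–500 g, were food-deprived (water allowed) 18 h and split by sex into groups of four. A zero-time blood sample was taken by cardiac puncture, then drug was given, and blood was drawn again 5 h later. Percent reduction in blood glucose is relative to pretreatment values.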

[14] = Lethal dose required to produce 50% lethality in male and female carworth farms CF-1 strain mice weighing 16-25 g administered intraperitoneally; conditions: both, CF-1, rat, in vivo, ip
Rattus norvegicus [15] = assay: Evaluated in alloxanized, diabetic rat for the percentage reduction in blood glucose level as compared to pretreatment blood glucose values at a dose of 100 mg of free base / kg body weight administered orally.; format: functional; method in brief: as §3
Monkey [16] = assay: Evaluated in normal, fasted monkey for the percentage reduction in blood glucose level as compared to pretreatment blood glucose values at a dose of 150 mg of free base / kg body weight administered orally; format: functional, Cercopithecidae
Method in brief: (§5)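 Male and female rhesus monkeys (2–3 kg) were food-deprived, with water, for 18 h. Pretreatment blood was taken from the popliteal vein. Dosing was oral by stomach tube, with repeat sampling 5 h post-dose. Results are percent reduction in blood glucose relative to pretreatment values.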

Monkey [17] = assay: Evaluated in normal, fasted monkey for the percentage reduction in blood glucose level after 5 hr as compared to pretreatment blood glucose values at a dose of 10 mg of free base / kg body weight administered orally; format: functional, Cercopithecidae; method in brief: as §5
Cavia porcellus [18] = assay: Evaluated in normal, fasted guinea pig for the percentage reduction in blood glucose level after 5 hr as compared to pretreatment blood glucose values at a dose of 25 mg of free base / kg body weight administered orally; format: functional; method in brief: as §4
Rattus norvegicus [19] = assay: Evaluated in alloxanized, diabetic rat for the percentage reduction in blood glucose level after 5 hr as compared to pretreatment blood glucose values at a dose of 100 mg of free base / kg body weight administered orally; format: functional; method in brief: as §3
Rattus norvegicus [20] = assay: Evaluated for the blood sugar lowering (hypoglycemic activity ) in the glucose-primed rat at a dose of 100 mg/kg; format: functional; method in brief: as §1
Rattus norvegicus [21] = assay: Compound was evaluated for the blood sugar lowering (hypoglycemic activity ) in the glucose-primed rat at a dose of 50 mg of base/kg; format: functional; method in brief: as §1

Compound	Change (Rattus norvegicus [1])	LD50 [2]	LD50 [3]	further results
CC(C)N(CCOc1ccccc1/N=C(/Nc1ccccc1)c1ccccc1)C(C)C.Cl	18.3%	253 mg/kg	840 mg/kg	–
CCN(CC)CCOc1ccc(N/C(=N\c2ccccc2)c2ccccc2)cc1.O=C(O)C(=O)O	6.8%	100 mg/kg	687 mg/kg	–
CC(C)N(CCCOc1ccc(N/C(=N\c2ccc(Cl)cc2)c2ccccc2)cc1)C(C)C.Cl	18.3%	187 mg/kg	1000 mg/kg	–
CC(C)N(CCOc1ccc(N/C(=N\c2ccc(Cl)c(Cl)c2)c2ccccc2)cc1)C(C)C.Cl	13.8%	400 mg/kg	1000 mg/kg	–
Br.COc1ccc(N/C(=N/c2ccc(OCCN3CCCC3)cc2)c2ccccc2)cc1	35%	148 mg/kg	900 mg/kg	–
CCCCN(CCCC)CCCOc1ccc(N/C(=N\c2ccccc2)c2ccccc2)cc1.Cl	10.9%	148 mg/kg	867 mg/kg	–
Br.CN(C)CCOc1ccc(N/C(=N\c2ccccc2)c2ccccc2)cc1	–	112 mg/kg	500 mg/kg	Change (Rattus norvegicus [4]): 13.1%
CC(C)N(CCc1ccc(/C(=N\c2ccccc2)Nc2ccccc2)cc1)C(C)C.Cl	32.4%	–	587 mg/kg	LD50 [5]: 160 mg/kg
Br.CCN/C(=N/c1ccc(OCCN(C(C)C)C(C)C)cc1)c1ccccc1	6.8%	100 mg/kg	687 mg/kg	–
CC(C)N(CCOc1ccc(N/C(=N\Cc2ccccc2)c2ccccc2)cc1)C(C)C.Cl	–	187 mg/kg	450 mg/kg	Change (Rattus norvegicus [6]): 0%
Br.c1ccc(/N=C(\Nc2ccc(OCCCN3CCCC3)cc2)c2ccccc2)cc1	23.5%	125 mg/kg	543 mg/kg	–
Cc1cccc(/N=C(\Nc2ccc(OCCN(C(C)C)C(C)C)cc2)c2ccccc2)c1C	23.2%	360 mg/kg	1000 mg/kg	–
Br.CC(C)N(CCOc1ccc(N/C(=N\c2ccc(F)cc2)c2ccccc2)cc1)C(C)C	26%	143 mg/kg	630 mg/kg	–
Br.CN(CCOc1ccc(N/C(=N\c2ccccc2)c2ccccc2)cc1)Cc1ccccc1	15.9%	233 mg/kg	500 mg/kg	–
CC(C)N(CCOc1ccc(N/C(=N\c2ccc(Cl)cc2)c2ccccc2)cc1)C(C)C	31%	1000 mg/kg	1000 mg/kg	–
CC(C)N(CCOc1ccc(N/C(=N\c2ccc(Cl)cc2)c2ccccc2)cc1)C(C)C.Cl	30.9%	–	–	Reduction (Rattus norvegicus [7]): 23.5%; Reduction (Rattus norvegicus [8]): 18.8%; Reduction (Rattus norvegicus [9]): 31.4%; Reduction (Rattus norvegicus [10]): 30.9%; Reduction (Rattus norvegicus [11]): 28.8%; LD50 [12]: 1000 mg/kg; Reduction (Cavia porcellus [13]): 14%; LD50 [14]: 1000 mg/kg; Reduction (Rattus norvegicus [15]): 7.4%; Reduction (Monkey [16]): 35%
Br.COc1ccc(N/C(=N/c2ccc(OCCCN3CCCC3)cc2)c2ccc(C)cc2)cc1	12.6%	43 mg/kg	400 mg/kg	–
CC(C)N(CCOc1ccc(N/C(=N\c2ccccc2)c2ccc(Cl)cc2)cc1)C(C)C.Cl	3.2%	400 mg/kg	1000 mg/kg	–
Cl.c1ccc(/N=C(\Nc2ccc(SCCN3CCCC3)cc2)c2ccccc2)cc1	12.5%	200 mg/kg	587 mg/kg	–

Compound	Change (Rattus norvegicus [1])	LD50 [2]	LD50 [3]	further results
Br.c1ccc(/N=C(\Nc2ccc(OCCN3CCCCC3)cc2)c2ccccc2)cc1	–	142 mg/kg	467 mg/kg	Change (Rattus norvegicus [4]): 5.2%
COc1ccc(/C(=N\c2ccc(OCCN(C(C)C)C(C)C)cc2)Nc2ccccc2)cc1.Cl	18.5%	140 mg/kg	475 mg/kg	–
Br.COc1ccc(N/C(=N/c2ccc(OCCCN3CCCC3)cc2)c2ccccc2)cc1	25.7%	108 mg/kg	400 mg/kg	–
COc1ccc(N/C(=N/c2ccc(OCCN(C(C)C)C(C)C)cc2)c2ccccc2)cc1.Cl	33.5%	160 mg/kg	687 mg/kg	–
CCCCNC(=N)NC(=N)N [BUFORMIN]	–	–	–	Reduction (Rattus norvegicus [10]): 0%; LD50 [12]: 500 mg/kg; LD50 [14]: 140 mg/kg
Br.c1ccc(/N=C(\Nc2ccc(OCCN3CCOCC3)cc2)c2ccccc2)cc1	–	400 mg/kg	715 mg/kg	Change (Rattus norvegicus [6]): 0%
CC(C)CN/C(=N/c1ccc(OCCN(C(C)C)C(C)C)cc1)c1ccccc1	22.8%	80 mg/kg	360 mg/kg	–
N=C(N)NC(=N)NCCc1ccccc1 [PHENFORMIN]	–	–	–	Reduction (Rattus norvegicus [10]): 0%; Reduction (Monkey [17]): 50%; Reduction (Cavia porcellus [18]): 46%; Reduction (Rattus norvegicus [19]): 62%
COc1ccc(/C(=N\c2ccc(OCCN3CCCC3)cc2)Nc2ccccc2)cc1.Cl	14%	–	–	–
C=CC/N=C(\Nc1ccc(OCCN(C(C)C)C(C)C)cc1)c1ccccc1	15%	125 mg/kg	653 mg/kg	–
CC(C)N(CCOc1ccc(N/C(=N\c2cccc(C(F)(F)F)c2)c2ccccc2)cc1)C(C)C.Cl	–	400 mg/kg	1000 mg/kg	Change (Rattus norvegicus [20]): 0%
CCCCN(CCCC)CCOc1ccc(N/C(=N\c2ccccc2)c2ccccc2)cc1.Cl	22.5%	160 mg/kg	800 mg/kg	–
CC(C)N(CCOc1ccc(N/C(=N\C2CCCCC2)c2ccccc2)cc1)C(C)C	9.8%	137 mg/kg	373 mg/kg	–
CC(C)N(CCOc1cccc(N/C(=N\c2ccccc2)c2ccccc2)c1)C(C)C.Cl	–	107 mg/kg	240 mg/kg	Change (Rattus norvegicus [21]): 28.1%
CN(CCOc1ccc(N/C(=N\c2ccccc2)c2ccccc2)cc1)c1ccccc1	10.3%	587 mg/kg	1000 mg/kg	–
COc1ccc(N/C(=N/c2ccc(OCCCN(C(C)C)C(C)C)cc2)c2ccccc2)cc1.Cl	34.1%	108 mg/kg	450 mg/kg	–
CN/C(=N/c1ccc(OCCN(C(C)C)C(C)C)cc1)c1ccccc1	–	112 mg/kg	500 mg/kg	Change (Rattus norvegicus [4]): 13.1%
Br.c1ccc(CN(CCOc2ccc(N/C(=N\c3ccccc3)c3ccccc3)cc2)Cc2ccccc2)cc1	–	–	–	Change (Rattus norvegicus [6]): 0%
CC(C)N(CCSc1ccc(N/C(=N\c2ccccc2)c2ccccc2)cc1)C(C)C.Cl	35.6%	285 mg/kg	400 mg/kg	–
